Only some compounds are listed: those with a hit (about 11% of all), similar ones and a draw of the others.
M1 antag – M1 muscarinic receptor (rat) antagonism; P08482; CHO-M1 cells, Fluo-4 calcium, ACh EC80 antagonist mode; active compounds read low; B-score at 10 µM; actives 3.4% (n = 64,000); AID 628;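 active means calcium fluorescence response, raw or row-and-column corrected B-score, differing from the plate sample mean either way at a set confidence level, mostly lower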
Target sequence (P08482 whole entry, looked up): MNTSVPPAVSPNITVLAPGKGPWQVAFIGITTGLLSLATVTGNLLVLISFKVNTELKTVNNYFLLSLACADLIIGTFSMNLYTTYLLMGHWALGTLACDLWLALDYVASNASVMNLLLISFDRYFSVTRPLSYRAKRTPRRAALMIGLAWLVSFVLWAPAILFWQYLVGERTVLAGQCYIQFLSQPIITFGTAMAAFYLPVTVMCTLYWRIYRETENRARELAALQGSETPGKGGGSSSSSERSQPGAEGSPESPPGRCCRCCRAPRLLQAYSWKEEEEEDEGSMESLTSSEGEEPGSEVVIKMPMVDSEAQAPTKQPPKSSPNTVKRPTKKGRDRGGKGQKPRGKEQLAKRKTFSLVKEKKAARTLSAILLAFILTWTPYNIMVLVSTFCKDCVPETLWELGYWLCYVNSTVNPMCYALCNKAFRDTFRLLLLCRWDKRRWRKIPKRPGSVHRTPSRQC
S1P1 ag pot – activates or potentiates agonism at human S1P1 receptor. P21453. S1P1 CRE-bla cells, forskolin, beta-lactamase FRET, potentiator mode; S1P1 agonist co-added at EC20, 2 nM; 100% = saturating reference agonist, 0% = basal. activation, % at 9.5 µM. actives 0.57% (n = 56,000). AID 449;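 active means activation above a cutoff set at the mean activation of all tested compounds plus 3 SD, cut at about 54% in these data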;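 further: forskolin at 4 µM as EC80 and the EC20 agonist is SEW2871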
S1P3 ag – agonists of human S1P3 receptor. AID 373. S1P3 NFAT-BLA reporter cells, agonism, FRET ratio; relative to 1 µM S1P, basal subtracted. Q99500. actives 0.1% (n = 60,000). activation, % at 4.5 µM;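 active means activation above the screen-wide mean plus 3 SD, cut at about 4.5% in these data, passing the limit was not always enough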
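Assay system: CHO cells stably expressing human S1P3, Gα16 and NFAT-β-lactamase reporter. Timing: overnight plating, 4 h compound 37 °C, 2 h substrate RT. Signal: β-lactamase FRET emission ratio 460/535 nm. Measure: percent activation versus median 1 µM S1P response, basal-subtracted, per plate. Repeats: primary screen single test, confirmation screen in triplicate.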
M1 agonist – activates the M1 muscarinic receptor. CHO-M1 cells, Fluo-4 calcium fluorescence, agonist mode; active compounds read high. B-score at 10 µM. actives 3% (n = 64,000). AID 626;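 active means fluorescence rise, raw or as B-score row- and column-corrected plate score, outside the 99.7% band of its plate's samples, either direction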
D1 mod – allosterically modulates the human D1 dopamine receptor; B-score at 10 µM; AID 641; HEK293 D1, CRE-luciferase, dopamine EC30 potentiation; actives deviate in either direction; actives 5.9% (n = 58,000); P21728;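 active means luminescence count or its row- and column-corrected plate score outside the 99.7% band of the plate's sample wells, on either side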
A number is an active result; - = inactive; . = not tested or not shown.

SMILES | M1 antag | S1P1 ag pot | S1P3 ag | M1 agonist | D1 mod
COc1ccc(-n2c(C)c(C(C)=O)c3cc(O)ccc32)cc1 | - | 76 | - | - | .
Cc1cc(C(=O)CSc2nnc(-c3cccs3)o2)c(C)n1-c1ccccc1 | - | 101 | - | - | -3.6
CN1CCN(c2ccc(NC(=O)c3ccccc3Br)cc2)CC1 | - | - | - | - | -4.56
O=C(Nc1ccc(-c2noc(CCc3ccccc3)n2)cc1)c1cccnc1 | - | 93.7 | - | - | -
COc1ccccc1NC(=O)CSc1nc(O)cc(=O)[nH]1 | - | - | - | - | -
CCOC(=O)C1CCN(C(=O)Nc2ccc3c(c2)nc(C)n3C)CC1 | - | . | - | - | -
Cc1ocnc1C(=O)Nc1ccc(Cl)cc1 | - | - | - | - | -1.9
C#CC1(O)CC(C)NCC1(C)CCC#N (stereo not given) | - | - | - | - | -
c1ccc(-c2cn3nc(-c4ccccc4)sc3n2)cc1 | - | - | - | - | -8.22
COc1ccccc1N1CCN(CCC(=O)Nc2ccc3c(c2)OCO3)CC1 | . | . | . | . | -2.2
c1nnc(NC2=NCCCCC2)s1 | - | - | - | - | -
COc1cc(NC(=O)Nc2cccc(Cl)c2)c(OC)cc1NC(=O)CN1CCCCC1 | - | - | - | - | -4
CC(/C=C/c1ccccc1)NC(N)=O (stereo not given) | - | - | - | - | -
CC1(C)Cc2c(C#N)c(N)n(-c3ccccc3)c(=O)c2CO1 | - | - | - | - | -
CCOC(=O)N1CCC(NC(=O)CCC(=O)N2CCOc3ccc(C)cc32)CC1 | 3.3 | - | - | - | -
COc1ccc(C(=O)NC(=O)Nc2cc(C)ccn2)cc1 | - | - | - | - | -5.98
O=C(O)CCC(=O)OC1CC2CCC1C2 (stereo not given) | - | - | - | - | -
Cn1nnnc1SCc1csc(Nc2ccccc2)n1 | - | - | - | - | -
CN1CCN(Cc2nc(N)nc(Nc3ccc4c(c3)OCCO4)n2)CC1 | 1.3 | - | - | - | -
CCOc1cc(S(=O)(=O)N2CCCCC2)ccc1Cl | . | - | - | . | -4
Cc1cccc(-c2c3c(=O)n(C)c(=O)n(C)c3c3c(C)cc(C)nn23)c1 | - | - | - | - | 3.6
Cc1onc(-c2c(F)cccc2Cl)c1C(=O)Nc1ccc(S(=O)(=O)Nc2ncccn2)cc1 | - | - | - | - | -
COc1ccc(N(CC(=O)Nc2cccc(OC)c2)S(=O)(=O)c2c(C)nn(C)c2C)cc1 | - | - | - | - | .
CCN(c1ccccc1)S(=O)(=O)c1cnc[nH]1 | - | - | - | - | -
Cc1cc(C)cc(NC(=O)CSc2nnc(-c3ccccc3Br)o2)c1 | - | - | - | - | -
SMILES | M1 antag | S1P1 ag pot | S1P3 ag | M1 agonist | D1 mod
COC(=O)C1=C(CSc2nc3ccccc3o2)NC(=O)NC1c1cc(C)ccc1C (stereo not given) | - | . | - | - | -
CCOC(=O)CSc1nnc(C)n1N | - | - | - | - | -
CCCc1ccc(OCc2nc(-c3ccc(NC(=O)c4ccco4)cc3)no2)cc1 | - | 94.4 | - | - | -
CCOc1ccc(Nc2c3c(nc4ncnn24)CC(C)CC3)cc1 (stereo not given) | 2.4 | - | - | - | -
O=C(CN(Cc1ccccc1)C(=O)CCC(=O)Nc1ccccn1)NCc1ccco1 | - | - | - | - | -
O=C(c1ccc(-c2ccccc2)cc1)N1CCN(C(=O)c2ccco2)CC1 | - | - | - | - | -
CC(=O)Nc1ccc(S(=O)(=O)NC2=NCN(CCOC(=O)c3ccccc3)CN2)cc1 | - | - | - | - | -5.2
CN(C)c1ccc(C(c2nnnn2CCOC(=O)Nc2ccc(Cl)cc2)N2CCOCC2)cc1 (stereo not given) | - | - | - | - | -
COC(=O)c1[nH]c2ccc(Cl)cc2c1NC(=O)CN1CCc2cc(OC)c(OC)cc2C1 | - | - | - | - | -
COc1ccc(-n2c(SCC(=O)Nc3nccs3)nc3c(c2=O)SC(C)C3)cc1 (stereo not given) | 0.818 | - | - | - | .
CCOc1cc(N2CCOCC2)c(OCC)cc1NC(=O)c1nc2nccc(C)n2n1 | - | - | - | 4.9 | -
COc1ccc2nc(NCCCNC(=O)c3cc(OC)c(OC)c(OC)c3)c(C#N)cc2c1 | - | - | - | 15 | -
COc1ccc(S(=O)(=O)Nc2cc(C)on2)cc1OC | - | - | - | - | -2.8
Cc1ccc(C(=O)/C=C/Nc2cccc(O)c2)cc1 | - | - | - | - | -2.8
O=C(Nc1cccnc1)C(Cc1ccccc1)n1cccc1 (stereo not given) | - | - | - | - | -
CCOC(=O)C1CCCN(C(=O)c2ccco2)C1 (stereo not given) | - | - | - | - | -
COc1cccc(C(=O)Nc2nc(-c3ccc(S(=O)(=O)N4CCOCC4)cc3)cs2)c1 | - | . | - | - | -3.3
O=C(Nc1nc(-c2nc3ccccc3s2)cs1)c1ccc(S(=O)(=O)N2CCOCC2)cc1 | - | 109 | - | - | -
CC1=CCC(C(=O)O)C(C(=O)O)C1 (stereo not given) | - | . | . | - | -
Cc1cccc2cc(CN(CC3CCCO3)C(c3nnnn3Cc3ccco3)C(C)C)c(=O)[nH]c12 (stereo not given) | - | - | - | - | -
CCOC(=O)c1c(NC(=O)C(F)(OC)C(F)(F)F)sc(C(=O)N2CCCCC2)c1C (stereo not given) | - | - | - | - | -
COc1ccccc1NC(=O)C1=C(C)Nc2nnnn2C1c1cc(Br)ccc1OC (stereo not given) | - | - | - | - | -
Cc1ccc(OCCNS(=O)(=O)c2cccs2)cc1 | - | - | - | - | -
COc1ccc(-c2nn3c(-c4ccc(F)cc4)nnc3s2)cc1 | - | - | - | - | -
CCCCCn1c(CNC(=O)c2cccs2)nc2ccccc21 | - | . | . | - | .
SMILES | M1 antag | S1P1 ag pot | S1P3 ag | M1 agonist | D1 mod
COc1cccc(CNn2cnnc2)c1OCc1ccc(F)cc1 | - | - | - | - | -4.9
O=C(CSc1nc(-c2ccccc2)cs1)NC(=O)NCc1ccco1 | - | - | - | - | -
Cn1nc(-c2ccccc2)c2nc3ccccc3nc21 | 4.5 | - | - | 133 | -
O=C(Nc1ccc2nsnc2c1)c1ccc2c(c1)OCO2 | - | - | - | - | -4
O=C(OCn1nnc2ccccc2c1=O)C1COc2ccccc2O1 (stereo not given) | - | - | - | - | -
O=C(Nc1ncc(Br)s1)C(Cc1ccccc1)n1cccc1 (stereo not given) | - | 99 | - | - | -
COc1ccc(NC(=O)c2ccccc2NC(=O)C2CCCO2)cc1 (stereo not given) | - | - | - | - | -
CC(=O)c1cccc(S(=O)(=O)NCC(c2ccco2)N2CCCCC2)c1 (stereo not given) | - | - | - | - | -
CCCCN(CCCC)CCn1cnc2c([nH]c3ccc(OC)cc32)c1=O | - | - | - | - | -
COc1ccc(N(CC(=O)NCc2cccnc2)S(=O)(=O)c2c(C)nn(C)c2C)cc1 | - | - | - | - | -
Cc1nnc(Sc2nc3c(c(=O)[nH]c(=O)n3C)n2Cc2ccccc2Cl)s1 | - | - | - | - | -
